Drawing on ChEMBL document CHEMBL5344463, “Design, Synthesis, and Antifungal Activity of 3-Substituted-2(5H)-Oxaboroles” (ACS Med Chem Lett, 2024), this text covers Activity and MIC for 23 compounds.

Data set [1] deals with Saccharomyces cerevisiae. As to the kind of experiment: Antimicrobial activity against Saccharomyces cerevisiae assessed as growth inhibition at 50 ug/ml in liquid medium by liquid MIC assay. The following applies: dose 50.0 µg/ml. It counts as functional, organism-based. The method, boiled down:
(§1)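 Single-concentration liquid-medium growth screen of non-spore-forming microbes, run at 50 and 12.5 μg/mL. Growth is read by absorbance.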

For data set [2], the system named is Staphylococcus aureus. As to the kind of experiment: Antibacterial activity against methicillin-resistant Staphylococcus aureus assessed as growth inhibition at 50 ug/ml in liquid medium by liquid MIC assay. It counts as functional, organism-based. The following applies: dose 50.0 µg/ml. The method, boiled down: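 Single-point growth-inhibition screen in liquid medium against nonspore-forming organisms. Compound tested at 50 and 12.5 μg/mL, growth read by absorbance, and reported at the 50 μg/mL level.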

In data set [3] the test system is H9c2. As to the kind of experiment: Cytotoxicity against rat H9c2 cells assessed as cell viability at 100 uM incubated for 24 hrs by CCk8 dye assay. It counts as toxicity, cell-based. The following applies: h9c2, 24 h. In a few lines: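 Rat myoblast H9c2 cells are exposed to 100 μM compound for 24 h. Viability is normalized to PBS no-treatment control. Values are mean ± SEM, n = 3.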

Data set [4] has as its system Erythrocyte. The data set can be described thus: Hemolytic activity in sheep erythrocytes assessed as cell lysis at 50 to 100 uM measured after 1 hr. It counts as toxicity, cell-based, Ovis aries. The following applies: dose 50-100 µM. The method, boiled down:
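Erythrocytes are exposed to compound at 50 and 100 μM for 1 h. Lysis is normalized to a Triton X-100 positive control. Values are mean ± SEM, n = 3.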

Data set [5] concerns Candida albicans. As to the kind of experiment: Antifungal activity against Candida albicans assessed as growth inhibition at 50 ug/ml in liquid medium by liquid MIC assay. It counts as functional, organism-based. The following applies: dose 50.0 µg/ml. The method, boiled down:
as §1

Data set [6] has as its system Staphylococcus aureus. As to the kind of experiment: Antibacterial activity against methicillin-resistant Staphylococcus aureus assessed as growth inhibition incubated for 48 hrs in solid agar medium by solid MIC assay. Format: functional.
For data set [7], the system named is Saccharomyces cerevisiae. The data set can be described thus: Antimicrobial activity against Saccharomyces cerevisiae assessed as growth inhibition incubated for 48 hrs in solid agar medium by solid MIC assay. Format: functional.
For data set [8], the system named is Pseudomonas aeruginosa. As to the kind of experiment: Antibacterial activity against Pseudomonas aeruginosa deltaMexAB-OprM assessed as growth inhibition incubated for 48 hrs in solid agar medium by solid MIC assay. Format: functional.
The test system of data set [9] is Trichophyton mentagrophytes. As to the kind of experiment: Antifungal activity against Trichophyton mentagrophytes assessed as growth inhibition incubated for 48 hrs in solid agar medium by solid MIC assay. It counts as functional. In a few lines: (§2)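 Dose-dependent solid-agar MIC assay for spore-forming fungi (liquid media unusable because mycelia clump and block absorbance). Compound tested at […] in agar. Fungal growth scored visually as white mycelia on the plates. MIC is taken from biological replicates.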

Data set [10] has as its system Candida albicans. As to the kind of experiment: Antifungal activity against Candida albicans assessed as growth inhibition incubated for 48 hrs in solid agar medium by solid MIC assay. Format: functional.
The subject of data set [11] is Bacillus cereus. The data set can be described thus: Antibacterial activity against Bacillus cereus assessed as growth inhibition incubated for 48 hrs in solid agar medium by solid MIC assay. It counts as functional.
Data set [12] has as its system Penicillium chrysogenum. As to the kind of experiment: Antifungal activity against Penicillium chrysogenum assessed as growth inhibition incubated for 48 hrs in solid agar medium by solid MIC assay. It counts as functional. In a few lines: as §2
For data set [13], the system named is Aspergillus flavus. As to the kind of experiment: Antifungal activity against Aspergillus flavus assessed as growth inhibition incubated for 48 hrs in solid agar medium by solid MIC assay. It counts as functional. In a few lines: as §2
In data set [14] the test system is Escherichia coli. As to the kind of experiment: Antibacterial activity against Escherichia coli ATCC 25922 assessed as growth inhibition incubated for 48 hrs in liquid medium by microbroth dilution assay. The following applies: ATCC 25922, 48 h.

Values after ≈ are worked out from the molar mass of the structure shown. Active and inactive are the calls of the source.

Consider `OB1OCC=C1c1cccc(I)c1`, for which the result in [1] and in [5] was Active. Moreover, the result in data set [2] was inactive. The Activity result in [3] and in data set [4] was “Non-Toxic” in each case.
Broadly, the MIC is the smallest concentration in the dilution series that meets the test's criterion for growth inhibition. As for NYSTATIN, the MIC is over 50 µg/mL in data set [6]; 1.56 µg/mL in [7]; over 50 µg/mL in data set [8]; 3.13 µg/mL in data set [9]; 0.78 µg/mL in data set [10]; over 50 µg/mL in [11]. Moreover, the minimum inhibitory concentration (MIC) in data set [12] is 1.56 µg/mL; in data set [13] it was 2.6 µg/mL.
As to `OB1OCC=C1c1cccc(F)c1`, the outcome in data set [1] was Active. Further, the Activity entry in data set [3] and in data set [4] was “Non-Toxic” each time.
Regarding `OB1OCC=C1c1cccs1`, the outcome in [1] was Active. Further, the MIC in data set [14] came to 42 µg/mL (≈ 253 µM).
In the case of `OB1OCC=C1c1ccc(F)cc1`, the Activity entry in data set [3] and in [4] was “Non-Toxic” each time. Besides, the result in data set [5] was Active. Moreover, in data set [14], the MIC came to 42 µg/mL (≈ 236 µM).
In the case of `OB1OCC=C1c1ccc(Br)cc1`, the outcome in data set [1] and in data set [5] was Active. Also, the Activity result in data set [3] and in data set [4] was “Non-Toxic” throughout.
As to `OB1OCC=C1c1ccc2occc2c1`, the outcome in [1] and in data set [5] was Active. Besides, the Activity result in data set [3] and in data set [4] was “Non-Toxic” throughout.
As for `OB1OCc2cc(F)ccc21` [TAVABOROLE], the minimum inhibitory concentration (MIC) in [6] is over 50 µg/mL. Further, the Activity result in [3] and in data set [4] was “Non-Toxic” in each case.
On to `OB1OCC=C1c1ccc(Cl)cc1`, for which the result in data set [1] and in data set [5] was Active. For the same compound, the Activity result in data set [3] and in data set [4] was “Non-Toxic” each time.
As to `OB1OCC=C1C1=CCCCC1`, the outcome in [1] was Active.
As to `OB1OCC=C1c1cccc(Cl)c1`, the result in data set [1] was Active. In addition, the Activity result in data set [3] and in [4] was “Non-Toxic” each time.
Take `OB1OCC=C1c1ccc(OC(F)(F)F)cc1`: the result in data set [1] and in [5] was Active. For the same compound, the Activity result in data set [3] and in data set [4] was “Non-Toxic” each time.
For `COc1cccc(C2=CCOB2O)c1`, the outcome in [1] was Active.
As to `OB1OCC=C1c1cccc(Br)c1`, the result in data set [1] and in data set [5] was Active. Moreover, the Activity result in data set [3] and in data set [4] was “Non-Toxic” in each case.
As for `CCCc1ccc(C2=CCOB2O)cc1`, in data set [1], the outcome was Active. The Activity result in [3] and in data set [4] was “Non-Toxic” each time.
As for `Cc1ccc(C2=CCOB2O)cc1`, the outcome in data set [1] was Active. The Activity result in data set [3] and in [4] was “Non-Toxic” in each case. Further, in [14], the MIC was found to be 42 µg/mL (≈ 241 µM).
In the case of `Cc1cc(F)cc(C2=CCOB2O)c1`, in data set [1], the result was Active. The Activity result in data set [3] and in data set [4] was “Non-Toxic” throughout. In addition, in data set [14], the MIC was over 50 µg/mL.
As for `OB1OCC=C1c1ccccc1F`, the outcome in [1] was Active. Also, the Activity entry in data set [3] and in data set [4] was “Non-Toxic” each time.
For `OB1OCC=C1c1ccc2ccccc2c1`, the Activity entry in [3] and in data set [4] was “Non-Toxic” in each case.
Regarding `OB1OCC=C1c1ccccc1Cl`, in data set [1], the outcome was Active.
As to `OB1OCC=C1c1ccccc1`, in data set [1], the result was Active.
Regarding `Cc1cccc(C2=CCOB2O)c1`, in data set [1], the result was Active. Moreover, the Activity entry in [3] and in data set [4] was “Non-Toxic” in each case.
Turning to `CC(C)(C)c1ccc(C2=CCOB2O)cc1`, the Activity entry in data set [3] and in data set [4] was “Non-Toxic” throughout.
